Bioassay records deposited in PubChem BioAssay by Sanford-Burnham Center for Chemical Genomics.
TRAIL sens C8 – sensitizes caspase-8 expressing cells to TRAIL | NB7+C8 cells + TRAIL, ATPlite viability luminescence | inhibition (viability loss, TRAIL sensitization), % at 10 µM | 1% of 360,000 active;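 active = compounds causing at least 50% loss of cell viability in the single-dose screen, relative to plate controls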
FLuc stim CS – affects firefly luciferase, flagging false hits in luciferase stimulation screens. AID 1027. ATPlite luciferase biochemical, luminescence, 10 min; 0 = ATP-free wells, 1 = DMSO control. 200,000 tested, under 10 active. P08659. activation factor at 10 µM;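 active = luciferase activation factor, scaled between plate controls, of at least 2 with compound at 10 µM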
Target sequence (P08659 whole entry, looked up): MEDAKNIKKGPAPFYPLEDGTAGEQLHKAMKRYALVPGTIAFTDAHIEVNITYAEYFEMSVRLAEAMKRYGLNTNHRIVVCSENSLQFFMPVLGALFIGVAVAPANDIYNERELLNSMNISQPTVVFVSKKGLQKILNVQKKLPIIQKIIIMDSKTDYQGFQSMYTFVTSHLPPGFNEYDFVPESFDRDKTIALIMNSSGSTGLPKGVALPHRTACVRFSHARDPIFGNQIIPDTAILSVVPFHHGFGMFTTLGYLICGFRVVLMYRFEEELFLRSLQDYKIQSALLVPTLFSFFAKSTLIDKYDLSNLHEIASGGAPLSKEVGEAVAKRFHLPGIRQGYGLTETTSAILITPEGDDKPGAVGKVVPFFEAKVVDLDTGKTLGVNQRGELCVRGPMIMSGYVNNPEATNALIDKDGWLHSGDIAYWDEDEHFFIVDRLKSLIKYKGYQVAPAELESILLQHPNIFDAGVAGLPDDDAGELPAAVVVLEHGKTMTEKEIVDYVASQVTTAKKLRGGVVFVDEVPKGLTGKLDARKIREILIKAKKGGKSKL
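test system = cell-free luciferase reagent | medium = PBS as buffer for the ATP substrate | dosing = test compounds dosed from 2 mM stocks in 100% DMSO | incubation = 10 min at ambient temperature | detection = luminescence measurement of luciferase light output | benchmarks = low control with PBS replacing ATP, high control enzyme plus ATP without compound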
FLuc inh counter – inhibits firefly luciferase, flagging false hits in luciferase inhibition screens. 1.5% of 200,000 active. ATPLite firefly luciferase biochemical luminescence, 10 min. inhibition, % at 10 µM. P08659. AID 1006;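 active = inhibition above about 50% when tested at 10 µM, limit read from the data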
PPC-1+TRAIL kill – PPC-1 cancer cell killing with TRAIL present. PPC-1 cells + TRAIL, ATPLite viability luminescence. cell killing (% activity), % at 4 µM or 5 µM. 0.41% of 220,000 active. AID 1443;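 active = cell killing above 50% in the first pass at 4 µM, then a duplicate retest at 5 µM averaging 50% or more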;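 also: plate controls were cells with TRAIL plus DMSO for no effect and medium-only wells lacking cells for full effect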
* marks the source's active call; other numbers are inactive results; . = no result given. Shown are actives, neighbours in structure and some others; about 1.6% of the full set was active somewhere.

SMILES	TRAIL sens C8	FLuc stim CS	FLuc inh counter	PPC-1+TRAIL kill
N/C(=N/OC(=O)c1ccccc1Cl)c1nonc1N	6	0.5	52*	9
Cc1c(N2C(=O)CSC2=S)c(=O)n(-c2ccccc2)n1C	-4	1	2	21
COc1ccc(CCc2nc(-c3ccc(-n4cccc4)cc3)no2)cc1	-15	1.1	-5	10
N/C(=N\OC(=O)c1cc([N+](=O)[O-])ccc1Cl)c1ccccn1	-13	.	.	21
CCc1nc2sc3c(c2c(=O)n1N)CC(C)(C)OC3	-8	1.1	-5	9
COC(=O)C1=C(C)N(Cc2ccccc2)C(=NCc2ccccc2)N[C@H]1c1cccc(C(F)(F)F)c1	78*	.	.	.
O=C(NC1CCCCCCC1)C1CCN(S(=O)(=O)N2CCC3(CC2)OCCO3)CC1	-2	1.1	-10	2
Cc1cc2nc(-c3ccc(SCC(=O)Nc4ccc(S(=O)(=O)NC5CC5)cc4)nc3)[nH]c2cc1C	84*	0.1	86*	52*
CCOC(=O)c1csc(NC(=O)c2cc3ccccc3o2)n1	25	.	.	10
O=C(Cc1ccccc1)Nc1nccs1	-5	.	.	.
CC(=O)c1cccc(-c2ccnc3c2CC(C(=O)Nc2cccc(NS(C)(=O)=O)c2)O3)c1 (configuration not stated)	76*	.	.	.
Cc1ccc(C(=O)NCCc2ccccc2)cc1	64*	.	.	.
COc1ccc(NC2CCCN(C(=O)CCc3ccncc3)C2)cc1OC (configuration not stated)	-8	.	.	.
N#CC1(c2ccc(NC(=O)c3ccccc3)cc2)CCCC1	54*	0.4	61*	34
COc1ccc(N/C=C/C(=O)c2ccc(OC)c(OC)c2)cc1	-9	.	.	-7
CC(NC1=CC(=O)c2cccnc2C1=O)C(O)c1ccccc1 (configuration not stated)	83*	.	.	.
CC(C)(C)c1ccc(C(=O)O/N=C(\N)c2ccccn2)cc1	98*	.	.	.
O=C(NCCc1ccccc1)C(=O)NCc1ccncc1	-5	0.5	50*	13
COc1ccc(Nc2cc(C(=O)NCCCN3CCOCC3)c3ccccc3n2)cc1OC	10	0.9	12	-5
Cc1ccccc1CSCC(=O)NNC(=S)NCC1CCCO1 (configuration not stated)	-2	.	.	.
Cc1cc(N)n2nc(C)c(-c3ccc(Cl)cc3)c2n1	-13	1.1	-6	17
C=CCn1c(O)c(/C=C2\C=NN=C2c2ccccc2)sc1=S	8	.	.	7
Cc1ccc(C(=O)/C=C/c2ccc(Br)cc2)o1	20	0.7	35	4
O=C(NC(=O)c1ccccc1)Nc1ccccc1	54*	.	.	.
COc1cccc2c1CCc1c-2nc2ccccc2c1C(=O)O	68*	.	.	.
SMILES	TRAIL sens C8	FLuc stim CS	FLuc inh counter	PPC-1+TRAIL kill
Cc1cc(C2=NNC(=Nc3ccccc3)SC2)c(C)n1C	-2	0.4	61*	17
N/C(=N\OC(=O)c1ccco1)c1ccccc1	-10	0.4	58*	1
CC1Oc2ccccc2C(=O)N(CC(=O)c2ccc3c(c2)OCCO3)C1=O (configuration not stated)	22	.	.	.
Brc1ccc(-c2nc3ccccc3s2)s1	24	0.4	64*	22
COc1ccc(Cl)cc1C(=O)OCC(=O)Nc1sccc1C(N)=O	18	.	.	.
O=C(Nc1ccn(Cc2ccccc2)n1)c1ccc2c(c1)OCO2	29	0.4	58*	40
CC1(C)Cc2c(sc(NC(=O)c3ccccc3)c2C(=O)O)CO1	25	0.4	59*	19
Cc1cccc(N(C(=O)CNC(=O)c2ccco2)C(C(=O)NC2CCCCC2)c2cccnc2)c1 (configuration not stated)	0	.	.	.
CCOC(=O)C1CCN(C(=O)c2c(C)oc3c2C(=O)c2ccccc2C3=O)CC1	52*	1	-2	28
NC(=S)NN=C1c2ccccc2-c2c(F)c(F)c(F)c(F)c21	71*	.	.	.
Cc1ccc(CS(=O)(=O)c2ncc(Cl)c(C(=O)Nc3nnc(C(C)C)s3)n2)cc1	83*	.	.	.
N/C(=N\OC(=O)CCCc1ccccc1)c1ccccn1	-11	0.4	60*	25
COc1ccc(CNC(=O)c2sccc2C)cc1	-12	.	.	.
COc1ccc(-c2cc3cc4c(cc3cn2)OCO4)cc1	54*	.	.	.
Cc1cc(O)c(C(C)C)cc1NC(=O)c1ccccc1Cl	-17	1.1	-6	3
CCOC(=O)c1ccc2ncc(-c3ccccc3)nc2c1	17	0.3	74*	24
O=C(N/N=C/c1cccc(NC(=O)c2ccc(Cl)cc2)c1)c1ccc(O)cc1	61*	.	.	30
Cc1oc(-c2cccc(Cl)c2)nc1CN1CCCC(C(=O)NCCCN2CCOCC2)C1 (configuration not stated)	15	1.1	-5	12
O=C(N=Nc1ccc(NOC(=O)c2ccccc2Br)cc1)c1ccccc1O	.	0.4	61*	48
Oc1ccc(/C=N/Nc2ncc(Br)cn2)c(O)c1	51*	0.8	18	18
NS(=O)(=O)c1cccc(NC(=O)/C=C/c2cccs2)c1	32	0.3	73*	42
COc1ccc(OC(=O)N2C/C(=C/c3ccccc3)C(=O)/C(=C\c3ccccc3)C2)cc1	52*	.	.	.
CCc1nnc(/N=C/c2c(O)n(-c3ccc(Cl)cn3)c(=O)c3ccccc23)s1	3	0.3	66*	-1
COc1ccc2c(c1)C1OCCC1C(c1ccco1)N2 (configuration not stated)	83*	.	.	.
COc1cc(OC)cc(C(=O)Nc2nc3ccccc3[nH]2)c1	53*	0.7	31	22
SMILES	TRAIL sens C8	FLuc stim CS	FLuc inh counter	PPC-1+TRAIL kill
CN(C)c1ccc(NC(=O)c2sc(SCC(=O)Nc3nccs3)nc2N)cc1	23	0.5	55*	23
COC(=O)c1cn[nH]c1NC(=S)Nc1ccc(Cl)c(Cl)c1	18	0.8	25	17
CCc1ccc(C(=O)Nc2nc3ccccc3[nH]2)cc1	96*	.	.	.
COC(=O)c1c(C)cc(O)c(C=O)c1O	6	.	.	.
CCc1ccc(/C=C2\SC(=S)N(CCCC(=O)N(CCO)c3ccccc3)C2=O)cc1	92*	.	.	.
CC1CC(C)CN(S(=O)(=O)c2ccc(C(=O)NCCCn3ccnc3)cc2)C1 (configuration not stated)	-1	1	-4	3
Cc1ccc(/C=N/OC(=O)c2nn(C)cc2Cl)cc1	-3	0.2	76*	.
O=C(CSc1nc2ccccc2n1S(=O)(=O)c1cccc([N+](=O)[O-])c1)NCc1cccs1	1	1	0	10
COc1cccc(/C=N/Nc2ncnc(Cl)c2N)c1O	59*	0.3	68*	60*
CN(C)CCNC(=O)c1cc2c(s1)-c1ccc(Cl)cc1SC2	97*	.	.	.
CNC(=S)Nc1ccccc1-c1ccccc1	-6	1	-5	-4
O=C(/C=C/Nc1ccc(F)c(F)c1)c1ccc(Br)cc1	15	0.8	17	6
